Assay results published in ChEMBL document CHEMBL3399983, “Synthesis and biological activity of novel mono-indole and mono-benzofuran inhibitors of bacterial transcription initiation complex formation” (Bioorg Med Chem, 2015).
The source made the active and inactive calls. The calls are words filed in the database; no cut-off is given here.

Assays:
[1] = test system: Escherichia coli; test: Growth inhibition of Escherichia coli DH5[alpha] at 200 uM incubated for 16 hrs; format: functional; conditions: for inhibition of growth at 200 µM: read-out: GI
Method in brief: (§1)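 E. coli DH5α grown at 37 °C in LB with shaking to OD600 0.6–0.7, then added to wells holding compound diluted from a 50 mM DMSO stock. Plates shaken at 37 °C, with OD600 read every 10 min over 16 h against an LB blank. Growth inhibition expressed as % of the no-inhibitor control.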

[2] = Inhibition of interaction of RNA polymerase beta' subunit CH-region and region 2.2 of RNA polymerase sigma factor RpoD/RNA polymerase sigma factor sigA (unknown origin) pre-incubated at 37 degC for 15 mins with enzyme followed by incubation at room temperature for 1 hr by ELISA method
[3] = test system: Bacillus subtilis; test: Growth inhibition of Bacillus subtilis 168 incubated for 16 hrs; format: functional
[4] = test system: Bacillus subtilis; test: Growth inhibition of Bacillus subtilis 168 assessed as effect on exponential phase of bacterial growth at 200 uM incubated for 16 hrs; format: functional; conditions: Bacillus subtilis, 168, 16 h; read-out: GI
[5] = Inhibition of interaction of RNA polymerase beta' subunit CH-region and region 2.2 of RNA polymerase sigma factor RpoD/RNA polymerase sigma factor sigA (unknown origin) at 15 uM […] followed by incubation at room temperature for 1 hr by ELISA method
[6] = test system: Bacillus subtilis; test: Growth inhibition of Bacillus subtilis 168 at 200 uM incubated for 16 hrs; format: functional; conditions: for inhibition of growth at 200 µM: Bacillus subtilis, 168, 16 h, read-out: GI
[7] = test system: Staphylococcus aureus; test: Growth inhibition of Staphylococcus aureus at 200 uM incubated for 16 hrs; format: functional; conditions: read-out: GI
[8] = test system: Escherichia coli; test: Growth inhibition of Escherichia coli DH5[alpha] incubated for 16 hrs; format: functional; method in brief: as §1
[9] = test system: Escherichia coli; test: Growth inhibition of Escherichia coli DH5[alpha] assessed as effect on exponential phase of bacterial growth at 200 uM incubated for 16 hrs; format: functional; conditions: read-out: GI; method in brief: as §1

Structure (SMILES): COc1cc(OC)c2c(-c3ccccc3)c(C(=O)C(=O)N3CCOCC3)oc2c1
- inhibition of growth at 200 µM [1]: 6%
- IC50 [2]: 71.6 µM
- GI [3]: >100 µM
- inhibition of growth at 200 µM [4]: 70%
- inhibition [5]: 29%

Structure (SMILES): COc1cc(OC)c2c(-c3ccc(Cl)cc3)c[nH]c2c1C(=O)C(=O)Nc1ccccc1
- inhibition of growth at 200 µM [1]: 23%
- inhibition of growth at 200 µM [6]: 26%
- inhibition [5]: 23%

Structure (SMILES): COc1cc(OC)c2c(C)c(C)[nH]c2c1C(=O)C(=O)N1CCN(c2ccccn2)CC1
- inhibition of growth at 200 µM [1]: 13%
- inhibition of growth at 200 µM [6]: 12%
- inhibition [5]: 27%

Structure (SMILES): COc1cc(OC)c2c(-c3ccc(Br)cc3)c[nH]c2c1C(=O)C(=O)NNc1ccccc1
- inhibition of growth at 200 µM [1]: 24%
- inhibition of growth at 200 µM [6]: 10%
- inhibition [5]: 34%

Structure (SMILES): COc1cc(OC)c2c(-c3ccc(Br)cc3)c[nH]c2c1C(=O)Nc1ccc(C)cc1
- inhibition of growth at 200 µM [1]: 12%
- inhibition of growth at 200 µM [6]: 36%

Structure (SMILES): COc1cc(OC)c2c(-c3ccc(Br)cc3)c[nH]c2c1C(=O)Nc1ccccc1
- inhibition of growth at 200 µM [1]: 13%
- inhibition of growth at 200 µM [6]: 7%
- inhibition [5]: 49%

Structure (SMILES): COc1cc(OC)c2c(-c3ccc(Br)cc3)c(C(=O)C(=O)N3CCN(c4ccccn4)CC3)[nH]c2c1
- inhibition of growth at 200 µM [1]: 38%
- inhibition of growth at 200 µM [6]: 19%
- inhibition [5]: 25%

Structure (SMILES): O=C(C(=O)N1CCN(Cc2ccccc2)CC1)c1c[nH]c2ccccc12
- inhibition of growth at 200 µM [1]: 6%
- inhibition of growth at 200 µM [6]: 70%
- inhibition [5]: 21%

Structure (SMILES): COc1cc(OC)c2c(-c3ccc(Cl)cc3)c[nH]c2c1C(=O)C(=O)N1CCCCC1
- growth inhibition (GI) [1]: inactive
- growth inhibition (GI) [6]: inactive
- inhibition [5]: inactive

Structure (SMILES): COc1cc(OC)c2c(-c3ccc(Cl)cc3)c[nH]c2c1C(=O)C(=O)N1CCCC1
- inhibition of growth at 200 µM [1]: 23%
- inhibition of growth at 200 µM [7]: 60%
- inhibition [5]: inactive

Structure (SMILES): O=C(C(=O)N1CCCCC1)c1c[nH]c2ccccc12
- inhibition of growth at 200 µM [1]: 9%
- inhibition of growth at 200 µM [6]: 12%
- inhibition [5]: 37%

Structure (SMILES): COc1cc(OC)c2c(C)c(C(=O)C(=O)N3CCCC3)[nH]c2c1
- growth inhibition (GI) [1]: inactive
- growth inhibition (GI) [6]: inactive
- inhibition [5]: 44%

Structure (SMILES): COc1cc(OC)c2c(-c3ccc(Br)cc3)c[nH]c2c1C(=O)C(=O)Nc1ccc(C)cc1
- inhibition of growth at 200 µM [1]: 29%
- growth inhibition (GI) [6]: inactive

Structure (SMILES): COc1cc(OC)c2c(-c3ccc(Cl)cc3)c[nH]c2c1C(=O)Nc1ccc(C)cc1
- inhibition of growth at 200 µM [1]: 13%
- inhibition of growth at 200 µM [6]: 13%

Structure (SMILES): COc1cc(OC)c2c(-c3ccc(Br)cc3)c[nH]c2c1C(=O)C(=O)Nc1ccccc1
- inhibition of growth at 200 µM [1]: 33%
- inhibition of growth at 200 µM [6]: 36%
- inhibition [5]: 34%

Structure (SMILES): COc1cc(OC)c2c(-c3ccc(Cl)cc3)c[nH]c2c1C(=O)C(=O)NNc1ccccc1
- inhibition of growth at 200 µM [1]: 20%
- growth inhibition (GI) [6]: inactive
- inhibition [5]: 26%

Structure (SMILES): COc1cc(OC)c2c(C)c(C(=O)C(=O)N3CCCCC3)[nH]c2c1
- growth inhibition (GI) [1]: inactive
- growth inhibition (GI) [6]: inactive
- inhibition [5]: 17%

Structure (SMILES): COc1cc(OC)c2c(-c3ccc(Cl)cc3)c[nH]c2c1C(=O)NNc1ccccc1
- inhibition of growth at 200 µM [1]: 21%
- growth inhibition (GI) [6]: inactive
- inhibition [5]: 60%

Structure (SMILES): COc1cc(OC)c2c(-c3ccc(Cl)cc3)c(C(=O)N3CCOCC3)[nH]c2c1
- inhibition of growth at 200 µM [1]: 42%
- growth inhibition (GI) [6]: inactive
- inhibition [5]: inactive

Structure (SMILES): COc1cc(OC)c2c(-c3ccc(Cl)cc3)c[nH]c2c1C(=O)C(=O)Nc1ccc(C)cc1
- inhibition of growth at 200 µM [1]: 20%
- growth inhibition (GI) [6]: inactive
- inhibition [5]: 37%

Structure (SMILES): COc1cc(OC)c2c(C)c(C(=O)C(=O)N3CCOCC3)[nH]c2c1
- inhibition of growth at 200 µM [1]: 2%
- inhibition of growth at 200 µM [6]: 2%
- inhibition [5]: 33%

Structure (SMILES): COc1cc(OC)c2c(-c3ccc(Cl)cc3)c(C(=O)C(=O)N3CCOCC3)[nH]c2c1
- inhibition of growth at 200 µM [1]: 37%
- inhibition of growth at 200 µM [4]: 37%
- inhibition [5]: 27%

Structure (SMILES): COc1cc(OC)c2c(C)c(C)[nH]c2c1C(=O)C(=O)N1CCOCC1
- growth inhibition (GI) [1]: inactive
- inhibition of growth at 200 µM [4]: 42%
- inhibition [5]: 7%

Structure (SMILES): COc1cc(OC)c2c(-c3ccccc3)c(C(=O)C(=O)N3CCN(c4ccccn4)CC3)oc2c1
- inhibition of growth at 200 µM [1]: 10%
- inhibition of growth at 200 µM [6]: 3%
- inhibition [5]: 41%

Structure (SMILES): CCOC(=O)CNC(=O)C(=O)c1[nH]c2cc(OC)cc(OC)c2c1-c1ccc(Cl)cc1
- inhibition of growth at 200 µM [1]: 53%
- growth inhibition (GI) [6]: inactive
- inhibition [5]: 42%

Structure (SMILES): O=C(C(=O)N1CCOCC1)c1c[nH]c2ccccc12
- inhibition of growth at 200 µM [1]: 4%
- growth inhibition (GI) [6]: inactive
- inhibition [5]: 39%

Structure (SMILES): COc1cc(OC)c2c(-c3ccc(Br)cc3)c(C(=O)C(=O)N3CCCC3)[nH]c2c1
- growth inhibition (GI) [1]: inactive
- growth inhibition (GI) [6]: inactive
- inhibition [5]: inactive

Structure (SMILES): COc1cc(OC)c2c(C)c(C(=O)C(=O)N3CCN(C)CC3)[nH]c2c1
- growth inhibition (GI) [1]: inactive
- growth inhibition (GI) [6]: inactive
- inhibition [5]: 44%

Structure (SMILES): COc1cc(OC)c2c(C)c(C(=O)C(=O)N3CCN(Cc4ccccc4)CC3)[nH]c2c1
- inhibition of growth at 200 µM [1]: 16%
- inhibition of growth at 200 µM [6]: 7%
- inhibition [5]: 46%

Structure (SMILES): COc1cc(OC)c2c(-c3ccc(Br)cc3)c[nH]c2c1C(=O)C(=O)N1CCOCC1
- IC50 [2]: 33.9 µM
- GI [8]: >100 µM
- growth inhibition (GI) [6]: inactive
- inhibition of growth at 200 µM [9]: 59%
- inhibition [5]: 31%

Structure (SMILES): COc1cc(OC)c2c(-c3ccc(Cl)cc3)c(C(=O)C(=O)N3CCCCC3)[nH]c2c1
- inhibition of growth at 200 µM [1]: 18%
- growth inhibition (GI) [6]: inactive
- inhibition [5]: inactive

Structure (SMILES): COc1cc(OC)c2c(-c3ccc(Br)cc3)c(C(=O)C(=O)N3CCCCC3)[nH]c2c1
- inhibition of growth at 200 µM [1]: 7%
- inhibition of growth at 200 µM [6]: 22%
- inhibition [5]: 39%

Structure (SMILES): COc1cc(OC)c2c(-c3ccc(Br)cc3)c[nH]c2c1C(=O)NNc1ccccc1
- inhibition of growth at 200 µM [1]: 23%
- growth inhibition (GI) [6]: inactive
- inhibition [5]: 44%

Structure (SMILES): COc1cc(OC)c2c(-c3ccc(Br)cc3)c[nH]c2c1C(=O)C(=O)N1CCN(Cc2ccccc2)CC1
- inhibition of growth at 200 µM [1]: 6%
- growth inhibition (GI) [6]: inactive
- inhibition [5]: 8%

Structure (SMILES): O=C(C(=O)N1CCN(c2ccccn2)CC1)c1c[nH]c2ccccc12
- inhibition of growth at 200 µM [1]: 4%
- inhibition of growth at 200 µM [6]: 10%
- inhibition [5]: 27%

Structure (SMILES): COc1cc(OC)c2c(-c3ccc(Cl)cc3)c[nH]c2c1C(=O)C(=O)N1CCOCC1
- growth inhibition (GI) [6]: inactive
- inhibition of growth at 200 µM [9]: 38%
- inhibition [5]: inactive

Structure (SMILES): COc1cc(OC)c2c(-c3ccc(Br)cc3)c[nH]c2c1C(=O)C(=O)N1CCCCC1
- inhibition of growth at 200 µM [1]: 26%
- inhibition of growth at 200 µM [6]: 14%
- inhibition [5]: 32%

Structure (SMILES): COc1cc(OC)c2c(C)c(C)[nH]c2c1C(=O)C(=O)N1CCCCC1
- inhibition of growth at 200 µM [1]: 24%
- inhibition of growth at 200 µM [4]: 57%
- inhibition [5]: 39%

Structure (SMILES): COc1cc(OC)c2c(C)c(C(=O)C(=O)N3CCN(c4ccccn4)CC3)[nH]c2c1
- inhibition of growth at 200 µM [1]: 38%
- inhibition of growth at 200 µM [6]: 14%
- inhibition [5]: 48%
